This passage reports Activity and EC50 results from ChEMBL document CHEMBL1157731, “Novel KCNQ2/Q3 agonists as potential therapeutics for epilepsy and neuropathic pain” (J Med Chem, 2010).

Each structure is given as a SMILES string. A value given as a limit tells only on which side of the number the result lay.

Chain of Sodium-dependent dopamine transporter (Homo sapiens) (Q01959 whole entry): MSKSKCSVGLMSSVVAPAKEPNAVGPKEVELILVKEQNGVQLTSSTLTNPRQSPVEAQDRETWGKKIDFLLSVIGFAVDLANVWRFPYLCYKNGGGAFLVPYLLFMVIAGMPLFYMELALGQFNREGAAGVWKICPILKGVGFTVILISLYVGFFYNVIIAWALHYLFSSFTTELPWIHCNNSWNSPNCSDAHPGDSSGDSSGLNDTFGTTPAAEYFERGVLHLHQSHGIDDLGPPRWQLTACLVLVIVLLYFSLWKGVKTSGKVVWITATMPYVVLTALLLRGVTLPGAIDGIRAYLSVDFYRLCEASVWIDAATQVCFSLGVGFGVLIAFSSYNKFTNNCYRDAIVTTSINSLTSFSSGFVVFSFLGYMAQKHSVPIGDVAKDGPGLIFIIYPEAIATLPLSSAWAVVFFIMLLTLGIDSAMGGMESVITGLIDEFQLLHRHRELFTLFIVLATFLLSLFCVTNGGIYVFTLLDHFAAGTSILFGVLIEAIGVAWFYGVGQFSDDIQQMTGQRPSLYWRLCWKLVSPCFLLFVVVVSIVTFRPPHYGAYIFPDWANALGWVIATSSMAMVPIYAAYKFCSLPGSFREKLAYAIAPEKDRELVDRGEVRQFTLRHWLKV
Chain of D(1A) dopamine receptor (Homo sapiens) (P21728 whole entry): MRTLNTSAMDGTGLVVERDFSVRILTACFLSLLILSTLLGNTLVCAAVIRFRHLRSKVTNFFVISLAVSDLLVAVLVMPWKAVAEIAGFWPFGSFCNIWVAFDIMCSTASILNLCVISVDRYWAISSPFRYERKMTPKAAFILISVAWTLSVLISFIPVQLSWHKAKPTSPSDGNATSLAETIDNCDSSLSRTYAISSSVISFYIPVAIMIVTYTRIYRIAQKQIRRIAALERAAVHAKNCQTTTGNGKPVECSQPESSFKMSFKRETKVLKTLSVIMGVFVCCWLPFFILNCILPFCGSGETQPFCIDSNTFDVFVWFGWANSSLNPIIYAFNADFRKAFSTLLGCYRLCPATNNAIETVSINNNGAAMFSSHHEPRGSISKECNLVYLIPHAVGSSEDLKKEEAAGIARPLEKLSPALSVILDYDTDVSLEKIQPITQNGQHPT

One assay addresses Adrenergic receptor alpha-1 (Rattus norvegicus) (UniProt P15823+P23944+P43140). In words: Displacement of [3H]prazosin from adrenergic receptor 1 alpha in rat cerebral cortex at 10 uM. It is filed as tissue-based.
Settings: not given
`Cn1/c(=N/NC(=O)CC2CCCC2)sc2cc(OC(F)(F)F)ccc21`: the Activity came to 0%.

For `CC(C)OC(=O)N/N=c1\sc2cc(OC(F)(F)F)ccc2n1C`, the Activity was found to be 11%.

On to `Cn1/c(=N/NC(=O)CC(C)(C)C)sc2cc(OC(F)(F)F)ccc21`, for which the Activity came to 0%.

The species entered for the next assay is Rattus norvegicus. In words: Displacement of [125I]peptide YY from neuropeptide Y receptor in rat cerebral cortex at 10 uM.
Settings: not given
It counts as tissue-based.
On to `Cn1/c(=N/NC(=O)CC2CCCC2)sc2cc(OC(F)(F)F)ccc21`, for which the Activity came out at 33%.

For `CC(C)OC(=O)N/N=c1\sc2cc(OC(F)(F)F)ccc2n1C`, the Activity came out at 0%.

Compound `Cn1/c(=N/NC(=O)CC(C)(C)C)sc2cc(OC(F)(F)F)ccc21` yielded an Activity of 0%.

A further assay has as its target Sodium-dependent dopamine transporter (Homo sapiens) (UniProt Q01959). In words: Binding affinity to DAT at 10 uM by displacement assay.
Settings: not given
For `Cn1/c(=N/NC(=O)CC2CCCC2)sc2cc(OC(F)(F)F)ccc21`, the Activity was 21%.

In the case of `CC(C)OC(=O)N/N=c1\sc2cc(OC(F)(F)F)ccc2n1C`, the Activity turned out to be 0%.

Compound `Cn1/c(=N/NC(=O)CC(C)(C)C)sc2cc(OC(F)(F)F)ccc21` showed an Activity of 0%.

Test system in the next assay: not listed separately
Put plainly: Binding affinity to central-type benzodiazepine receptor at 10 uM by displacement assay.
Settings: not given
In the case of `Cn1/c(=N/NC(=O)CC2CCCC2)sc2cc(OC(F)(F)F)ccc21`, the Activity was 0%.

Consider `CC(C)OC(=O)N/N=c1\sc2cc(OC(F)(F)F)ccc2n1C`, for which the Activity was determined as 22%.

As for `Cn1/c(=N/NC(=O)CC(C)(C)C)sc2cc(OC(F)(F)F)ccc21`, the Activity was found to be 0%.

For another assay, the target named is T1, Alpha-2A adrenergic receptor (Homo sapiens) (UniProt P08913).
T1 sequence (whole entry): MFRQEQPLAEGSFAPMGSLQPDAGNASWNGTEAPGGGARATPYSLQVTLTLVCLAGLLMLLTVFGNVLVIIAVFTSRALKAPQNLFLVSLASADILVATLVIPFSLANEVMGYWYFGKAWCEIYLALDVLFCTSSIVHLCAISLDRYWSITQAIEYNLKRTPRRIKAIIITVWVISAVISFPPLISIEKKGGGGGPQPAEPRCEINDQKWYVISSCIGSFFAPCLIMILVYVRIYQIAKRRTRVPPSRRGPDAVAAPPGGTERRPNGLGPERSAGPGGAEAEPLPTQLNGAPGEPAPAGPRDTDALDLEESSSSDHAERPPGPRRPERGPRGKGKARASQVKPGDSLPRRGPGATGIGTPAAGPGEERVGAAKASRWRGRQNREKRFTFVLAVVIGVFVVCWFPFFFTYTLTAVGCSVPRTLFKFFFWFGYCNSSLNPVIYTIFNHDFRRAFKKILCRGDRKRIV
Put plainly: Displacement of radioligand from alpha 2 adrenergic receptor at 10 uM.
Settings: not given
`Cn1/c(=N/NC(=O)CC2CCCC2)sc2cc(OC(F)(F)F)ccc21` displayed an Activity of 0%.

In the case of `CC(C)OC(=O)N/N=c1\sc2cc(OC(F)(F)F)ccc2n1C`, the Activity is 0%.

On to `Cn1/c(=N/NC(=O)CC(C)(C)C)sc2cc(OC(F)(F)F)ccc21`, for which the Activity stood at 0%.

Another assay has as its target D(1A) dopamine receptor (Homo sapiens) (UniProt P21728). Put plainly: Displacement of radioligand from dopamine D1 receptor at 10 uM.
Settings: not given
In turn, `Cn1/c(=N/NC(=O)CC2CCCC2)sc2cc(OC(F)(F)F)ccc21` yielded an Activity of 0%.

Take `CC(C)OC(=O)N/N=c1\sc2cc(OC(F)(F)F)ccc2n1C`: the Activity stood at 0%.

Take `Cn1/c(=N/NC(=O)CC(C)(C)C)sc2cc(OC(F)(F)F)ccc21`: the Activity turned out to be 0%.

For a further assay, the target named is 5-hydroxytryptamine receptor 1B (Homo sapiens) (UniProt P28222). In words: Displacement of radioligand from 5HT1B receptor at 10 uM by displacement assay.
Chain of 5-hydroxytryptamine receptor 1B (Homo sapiens) (P28222 whole entry): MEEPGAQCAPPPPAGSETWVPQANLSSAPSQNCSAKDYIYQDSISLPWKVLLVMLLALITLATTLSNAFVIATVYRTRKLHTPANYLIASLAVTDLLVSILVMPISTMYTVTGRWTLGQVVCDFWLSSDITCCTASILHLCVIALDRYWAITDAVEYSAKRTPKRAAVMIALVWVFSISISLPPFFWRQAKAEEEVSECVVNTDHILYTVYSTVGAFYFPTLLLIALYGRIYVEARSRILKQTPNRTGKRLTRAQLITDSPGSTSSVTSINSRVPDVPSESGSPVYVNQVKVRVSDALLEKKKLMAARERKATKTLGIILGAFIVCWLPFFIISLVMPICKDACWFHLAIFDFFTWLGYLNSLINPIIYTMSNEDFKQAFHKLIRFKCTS
Settings: not given
As for `Cn1/c(=N/NC(=O)CC2CCCC2)sc2cc(OC(F)(F)F)ccc21`, the Activity turned out to be 0%.

As to `CC(C)OC(=O)N/N=c1\sc2cc(OC(F)(F)F)ccc2n1C`, the Activity turned out to be 0%.

Take `Cn1/c(=N/NC(=O)CC(C)(C)C)sc2cc(OC(F)(F)F)ccc21`: the Activity was determined as 0%.

Test system in a further assay: not listed separately
In words: Displacement of radioligand from opiate receptor at 10 uM.
Settings: not given
In the case of `Cn1/c(=N/NC(=O)CC2CCCC2)sc2cc(OC(F)(F)F)ccc21`, the Activity is 16%.

Compound `CC(C)OC(=O)N/N=c1\sc2cc(OC(F)(F)F)ccc2n1C` gave an Activity of 11%.

The compound `Cn1/c(=N/NC(=O)CC(C)(C)C)sc2cc(OC(F)(F)F)ccc21` came in with an Activity of 0%.

The target in another assay is Adenosine receptor A2a (Homo sapiens) (UniProt P29274). In words: Displacement of [3H]CGS21680 from human recombinant adenosine A2A receptor expressed in HEK293 cells at 10 uM. It counts as cell-based.
Chain of Adenosine receptor A2a (Homo sapiens) (P29274 whole entry): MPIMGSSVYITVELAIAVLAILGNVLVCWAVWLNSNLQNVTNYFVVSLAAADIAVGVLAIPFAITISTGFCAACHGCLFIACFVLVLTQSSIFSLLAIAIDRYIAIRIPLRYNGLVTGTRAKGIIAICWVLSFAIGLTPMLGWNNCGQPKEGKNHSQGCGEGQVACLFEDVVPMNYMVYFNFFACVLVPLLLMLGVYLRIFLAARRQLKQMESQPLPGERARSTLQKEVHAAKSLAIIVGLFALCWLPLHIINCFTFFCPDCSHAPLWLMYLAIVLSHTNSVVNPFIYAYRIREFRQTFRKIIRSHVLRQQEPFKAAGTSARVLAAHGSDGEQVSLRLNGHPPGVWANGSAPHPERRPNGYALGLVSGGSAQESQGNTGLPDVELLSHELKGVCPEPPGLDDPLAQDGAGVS
Settings: not given
Regarding `Cn1/c(=N/NC(=O)CC2CCCC2)sc2cc(OC(F)(F)F)ccc21`, the Activity was 12%.

For the compound `CC(C)OC(=O)N/N=c1\sc2cc(OC(F)(F)F)ccc2n1C`, the Activity was 10%.

With `Cn1/c(=N/NC(=O)CC(C)(C)C)sc2cc(OC(F)(F)F)ccc21`, the Activity was 0%.

Test system in the next assay: not listed separately
In words: Displacement of radioligand from NMDA receptor at 10 uM.
Settings: not given
For the compound `Cn1/c(=N/NC(=O)CC2CCCC2)sc2cc(OC(F)(F)F)ccc21`, the Activity came to 0%.

`CC(C)OC(=O)N/N=c1\sc2cc(OC(F)(F)F)ccc2n1C` yielded an Activity of 0%.

As for `Cn1/c(=N/NC(=O)CC(C)(C)C)sc2cc(OC(F)(F)F)ccc21`, the Activity worked out at 0%.

For another assay, the target named is Substance-P receptor (Homo sapiens) (UniProt P25103). In words: Displacement of [125I]BH-SP from NK1 receptor in human U373MG cells at 10 uM. To be noted: U-373MG ATCC. It counts as cell-based.
Chain of Substance-P receptor (Homo sapiens) (P25103 whole entry): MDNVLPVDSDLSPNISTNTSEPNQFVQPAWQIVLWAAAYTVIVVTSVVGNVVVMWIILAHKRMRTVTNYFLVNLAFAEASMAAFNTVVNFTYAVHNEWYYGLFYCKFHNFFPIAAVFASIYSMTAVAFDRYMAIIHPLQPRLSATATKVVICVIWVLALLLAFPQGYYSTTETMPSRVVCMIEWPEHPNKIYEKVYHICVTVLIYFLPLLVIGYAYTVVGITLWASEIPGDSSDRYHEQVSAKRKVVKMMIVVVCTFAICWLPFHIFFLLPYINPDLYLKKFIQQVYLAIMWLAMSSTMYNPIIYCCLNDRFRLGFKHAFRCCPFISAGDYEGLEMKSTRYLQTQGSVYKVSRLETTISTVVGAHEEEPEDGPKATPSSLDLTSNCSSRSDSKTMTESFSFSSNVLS
Compound `Cn1/c(=N/NC(=O)CC2CCCC2)sc2cc(OC(F)(F)F)ccc21` showed an Activity of 21%.

Compound `CC(C)OC(=O)N/N=c1\sc2cc(OC(F)(F)F)ccc2n1C` displayed an Activity of 10%.

`Cn1/c(=N/NC(=O)CC(C)(C)C)sc2cc(OC(F)(F)F)ccc21` yielded an Activity of 0%.

Another assay has as its target T2, Glucocorticoid receptor (Homo sapiens) (UniProt P04150).
T2 sequence (whole entry): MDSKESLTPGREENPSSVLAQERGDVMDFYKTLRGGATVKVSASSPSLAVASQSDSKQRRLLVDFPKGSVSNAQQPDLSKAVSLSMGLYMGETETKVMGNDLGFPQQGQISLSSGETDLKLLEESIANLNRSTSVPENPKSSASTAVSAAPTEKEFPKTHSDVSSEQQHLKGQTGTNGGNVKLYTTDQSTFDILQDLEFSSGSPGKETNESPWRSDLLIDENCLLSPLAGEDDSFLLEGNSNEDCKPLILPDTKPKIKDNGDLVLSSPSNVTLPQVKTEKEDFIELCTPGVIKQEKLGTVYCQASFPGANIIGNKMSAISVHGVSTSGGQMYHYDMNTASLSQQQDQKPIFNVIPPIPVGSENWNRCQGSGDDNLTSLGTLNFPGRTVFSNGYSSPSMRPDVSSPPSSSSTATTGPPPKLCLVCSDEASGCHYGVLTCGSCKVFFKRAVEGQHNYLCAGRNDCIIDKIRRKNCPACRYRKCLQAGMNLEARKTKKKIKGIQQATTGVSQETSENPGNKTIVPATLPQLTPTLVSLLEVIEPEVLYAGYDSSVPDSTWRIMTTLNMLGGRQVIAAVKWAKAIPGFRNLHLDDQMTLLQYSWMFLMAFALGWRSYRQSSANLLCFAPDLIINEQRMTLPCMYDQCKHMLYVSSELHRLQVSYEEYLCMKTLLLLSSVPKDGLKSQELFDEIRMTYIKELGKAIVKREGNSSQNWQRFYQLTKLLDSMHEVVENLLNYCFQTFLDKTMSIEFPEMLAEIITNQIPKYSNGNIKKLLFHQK
Put plainly: Binding affinity to glucocorticoid receptor at 10 uM by displacement assay.
Settings: not given
For `Cn1/c(=N/NC(=O)CC2CCCC2)sc2cc(OC(F)(F)F)ccc21`, the Activity was 14%.

With `CC(C)OC(=O)N/N=c1\sc2cc(OC(F)(F)F)ccc2n1C`, the Activity was determined as 0%.

Consider `Cn1/c(=N/NC(=O)CC(C)(C)C)sc2cc(OC(F)(F)F)ccc21`, for which the Activity worked out at 0%.

For another assay, the target named is T3, 5-hydroxytryptamine receptor 1A (Homo sapiens) (UniProt P08908).
T3 sequence (whole entry): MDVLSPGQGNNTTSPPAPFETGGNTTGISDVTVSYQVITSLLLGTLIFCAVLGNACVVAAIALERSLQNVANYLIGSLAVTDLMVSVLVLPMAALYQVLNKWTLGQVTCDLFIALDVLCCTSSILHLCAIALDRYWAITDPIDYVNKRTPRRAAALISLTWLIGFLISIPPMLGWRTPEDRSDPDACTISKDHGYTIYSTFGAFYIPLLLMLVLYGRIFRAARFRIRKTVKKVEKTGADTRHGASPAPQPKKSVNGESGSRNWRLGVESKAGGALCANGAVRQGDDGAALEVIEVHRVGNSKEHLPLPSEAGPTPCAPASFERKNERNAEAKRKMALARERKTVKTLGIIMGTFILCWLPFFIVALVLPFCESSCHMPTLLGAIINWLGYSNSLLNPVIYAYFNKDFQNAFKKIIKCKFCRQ
In words: Displacement of radioligand from 5HT1A receptor at 10 uM by displacement assay.
Settings: not given
Turning to `Cn1/c(=N/NC(=O)CC2CCCC2)sc2cc(OC(F)(F)F)ccc21`, the Activity is 0%.

`CC(C)OC(=O)N/N=c1\sc2cc(OC(F)(F)F)ccc2n1C` had an Activity of 18%.

As to `Cn1/c(=N/NC(=O)CC(C)(C)C)sc2cc(OC(F)(F)F)ccc21`, the Activity came to 0%.

For a further assay, the target named is Sodium-dependent noradrenaline transporter (Homo sapiens) (UniProt P23975). In words: Binding affinity to NET at 10 uM by displacement assay.
Chain of Sodium-dependent noradrenaline transporter (Homo sapiens) (P23975 whole entry): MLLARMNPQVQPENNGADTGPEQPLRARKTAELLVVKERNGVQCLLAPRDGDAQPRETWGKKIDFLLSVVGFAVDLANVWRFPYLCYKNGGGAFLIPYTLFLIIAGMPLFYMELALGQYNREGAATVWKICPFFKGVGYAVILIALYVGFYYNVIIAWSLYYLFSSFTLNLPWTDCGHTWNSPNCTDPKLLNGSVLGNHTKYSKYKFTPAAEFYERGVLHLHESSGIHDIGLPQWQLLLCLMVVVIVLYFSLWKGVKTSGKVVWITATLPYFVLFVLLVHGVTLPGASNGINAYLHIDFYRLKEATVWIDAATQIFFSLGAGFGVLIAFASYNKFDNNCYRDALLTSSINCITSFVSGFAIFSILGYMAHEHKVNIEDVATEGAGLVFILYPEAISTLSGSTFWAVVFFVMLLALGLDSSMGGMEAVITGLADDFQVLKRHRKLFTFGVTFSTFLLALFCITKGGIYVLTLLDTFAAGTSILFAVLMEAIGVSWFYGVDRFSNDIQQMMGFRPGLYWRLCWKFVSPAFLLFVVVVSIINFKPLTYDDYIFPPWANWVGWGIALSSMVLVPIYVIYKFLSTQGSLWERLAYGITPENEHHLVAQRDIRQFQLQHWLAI
Settings: not given
The compound `Cn1/c(=N/NC(=O)CC2CCCC2)sc2cc(OC(F)(F)F)ccc21` showed an Activity of 34%.

On to `CC(C)OC(=O)N/N=c1\sc2cc(OC(F)(F)F)ccc2n1C`, for which the Activity is 43%.

As for `Cn1/c(=N/NC(=O)CC(C)(C)C)sc2cc(OC(F)(F)F)ccc21`, the Activity is 14%.

Another assay relates to Rattus norvegicus. Put plainly: Anticonvulsant activity in po dosed Sprague-Dawley rat assessed as inhibition of pentylenetetrazole-induced seizure treated 30 mins before PTZ challenge. It counts as functional, organism-based.
Settings: not given
The gist of the method:
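Male Sprague-Dawley rats received compound po in 0.5% methylcellulose (1 mL/kg) 30 min before PTZ 85 mg/kg sc. Latency to tonic-clonic seizure timed from PTZ injection. No seizure within 15 min scored as protected (latency 15 min). EC50 derived from latency scores.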
As for `Cn1/c(=N/NC(=O)CC2CCCC2)sc2cc(OC(F)(F)F)ccc21`, the EC50 is 7.5 mg/kg.

Regarding `CC(C)OC(=O)N/N=c1\sc2cc(OC(F)(F)F)ccc2n1C`, the EC50 turned out to be 2.6 mg/kg.

In the case of `Cn1/c(=N/NC(=O)CC(C)(C)C)sc2cc(OC(F)(F)F)ccc21`, the EC50 was 3.8 mg/kg.

The species entered for a further assay is Rattus norvegicus. Put plainly: Displacement of [3H]DTG from sigma opioid receptor in rat cerebral cortex. It is filed as tissue-based.
Settings: not given
`Cn1/c(=N/NC(=O)CC2CCCC2)sc2cc(OC(F)(F)F)ccc21` had an Activity of 0%.

`CC(C)OC(=O)N/N=c1\sc2cc(OC(F)(F)F)ccc2n1C` displayed an Activity of 19%.

Compound `Cn1/c(=N/NC(=O)CC(C)(C)C)sc2cc(OC(F)(F)F)ccc21` displayed an Activity of 0%.

In a further assay the test system is Mus musculus. Put plainly: Anticonvulsant activity against maximal electroshock-induced seizures in po dosed CD1 mouse model treated 30 mins before electroshock application. It counts as functional, organism-based.
Settings: not given
Summed up: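 Male CD-1 mice dosed po (10 mL/kg in 5% DMSO/95% of 0.5% HPMC/1% Tween 80) 30 min before corneal electroshock at 50 mA for 0.2 s, with 1% proparacaine in each eye. Latency to hindlimb extension recorded to 0.1 s. No extension within 6 s scored as protected (latency 6 s). Reported as protected/tested (8 per group), or EC50 derived from latency scores.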
With `Cn1/c(=N/NC(=O)CC2CCCC2)sc2cc(OC(F)(F)F)ccc21`, the EC50 was less than 10 mg/kg.

In turn, `CC(C)OC(=O)N/N=c1\sc2cc(OC(F)(F)F)ccc2n1C` registered an EC50 of 8.8 mg/kg.

Regarding `Cn1/c(=N/NC(=O)CC(C)(C)C)sc2cc(OC(F)(F)F)ccc21`, the EC50 is 4.4 mg/kg.
